Measurements: ChEMBL document CHEMBL1772999, “Synthesis and biological evaluation of 2,4,5-substituted pyrimidines as a new class of tubulin polymerization inhibitors” (J Med Chem, 2011)
The source made the active and inactive calls. The calls are words filed in the database; no cut-off is given here.

Tests used:
Tubulin = Tubulin (Sus scrofa, UniProt P02554+P02550); test: Inhibition of pig brain tubulin polymerization by spectrophotometry
Outline: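 Pig brain microtubule protein from three assembly/disassembly cycles, tubulin purified by phosphocellulose chromatography. Polymerization in PEM buffer (100 mM PIPES, 1 mM EGTA, 1 mM MgCl2) with 1 mM GTP and 5% glycerol at 37 °C, followed by light scattering at 340 nm.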

Bel-7402 = test: Antiproliferative activity against human Bel7402 cells after 72 hrs by sulforhodamine B assay; format: functional, cell-based; conditions: Bel-7402, 72 h
Outline: (§1)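 SRB survival assay: cells seeded in 96-well plates, exposed to a range of compound concentrations for 72 h, fixed with 10% TCA 1 h at 4 °C, stained with 0.4% (w/v) SRB 20 min at room temperature, washed with 1% acetic acid, dye solubilized in 10 mM Tris, absorbance at 510 nm.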

KB = test: Cell cycle arrest in human KB cells assessed as accumulation of cells at G2/M phase after 24 hrs by propidium iodide-based FACScan; format: functional
Outline: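 Subconfluent KB cells exposed to a range of concentrations for 24 h. Adherent plus detached cells collected by trypsinization, fixed overnight in 70% ethanol, stained 30 min at 37 °C with propidium iodide 50 μg/mL plus DNase-free RNase A 50 μg/mL. 10000 cells per group analyzed by flow cytometry.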

A-431 = test: Antiproliferative activity against human A431 cells after 72 hrs by sulforhodamine B assay; format: functional, cell-based; conditions: A-431, 72 h; outline: as §1
A549 = test: Antiproliferative activity against human A549 cells after 72 hrs by sulforhodamine B assay; format: functional, cell-based; conditions: A549, 72 h; outline: as §1
NCI-H460 = test: Antiproliferative activity against human NCI-H460 cells after 72 hrs by sulforhodamine B assay; format: functional, cell-based; conditions: NCI-H460, 72 h; outline: as §1
SK-OV-3 = test: Antiproliferative activity against human SKOV3 cells after 72 hrs by sulforhodamine B assay; format: functional, cell-based; conditions: SK-OV-3, 72 h; outline: as §1
HT-29 = test: Antiproliferative activity against human HT-29 cells after 72 hrs by sulforhodamine B assay; format: functional, cell-based; conditions: HT-29, 72 h; outline: as §1
Tubulin (Sus scrofa) = Tubulin (Sus scrofa) (UniProt P02554+P02550); test: Displacement of colchicine from pig brain tubulin at 25 uM after 60 mins by fluorescence assay
Outline: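 Tubulin (3 μM) preincubated with colchicine (3 μM) 30 min at 37 °C, then compound added (0–25 μM). Fluorescence spectra (excitation 365 nm, emission 435 nm) recorded after 60 min at 37 °C, buffer blank subtracted.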

Sequence of Tubulin (Sus scrofa) (P02550 whole entry, looked up): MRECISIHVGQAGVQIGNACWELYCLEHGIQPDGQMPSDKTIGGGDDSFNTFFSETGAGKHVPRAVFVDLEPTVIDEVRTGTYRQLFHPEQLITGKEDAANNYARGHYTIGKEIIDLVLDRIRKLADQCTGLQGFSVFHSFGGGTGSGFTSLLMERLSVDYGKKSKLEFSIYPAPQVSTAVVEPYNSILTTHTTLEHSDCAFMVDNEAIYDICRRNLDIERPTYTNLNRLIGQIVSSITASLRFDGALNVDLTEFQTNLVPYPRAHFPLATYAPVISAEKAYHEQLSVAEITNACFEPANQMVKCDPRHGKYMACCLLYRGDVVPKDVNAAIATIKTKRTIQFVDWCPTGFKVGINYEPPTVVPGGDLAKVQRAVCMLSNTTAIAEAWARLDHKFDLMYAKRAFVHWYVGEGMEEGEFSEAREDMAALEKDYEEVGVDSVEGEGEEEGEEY
Sequence of Tubulin (Sus scrofa) (P02554 whole entry, looked up): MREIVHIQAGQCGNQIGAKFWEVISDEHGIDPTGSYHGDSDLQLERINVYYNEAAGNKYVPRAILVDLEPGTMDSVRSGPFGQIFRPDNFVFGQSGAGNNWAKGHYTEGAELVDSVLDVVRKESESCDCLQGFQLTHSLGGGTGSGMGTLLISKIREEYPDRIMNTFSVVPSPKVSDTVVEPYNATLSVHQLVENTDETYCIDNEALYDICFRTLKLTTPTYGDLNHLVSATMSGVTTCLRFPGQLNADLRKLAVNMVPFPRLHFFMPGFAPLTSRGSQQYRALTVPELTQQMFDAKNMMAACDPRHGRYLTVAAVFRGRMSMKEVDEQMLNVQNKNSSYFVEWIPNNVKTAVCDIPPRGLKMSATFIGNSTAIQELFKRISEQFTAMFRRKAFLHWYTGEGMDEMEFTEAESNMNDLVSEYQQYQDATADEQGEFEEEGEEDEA

| Compound | IC50 (Tubulin) [nM] | IC50 (Bel-7402) [nM] | EC50 (KB) [nM] | IC50 (A-431) [nM] | IC50 (A549) [nM] | IC50 (NCI-H460) [nM] | IC50 (SK-OV-3) [nM] | IC50 (HT-29) [nM] | Activity (Tubulin (Sus scrofa)) |
| --- | --- | --- | --- | --- | --- | --- | --- | --- | --- |
| CN1CCN(c2ccc(-c3cnc(N)nc3-c3ccccc3O)cc2)CC1 | > 50000 | > 10000 |  |  |  |  |  |  |  |
| CN1CCN(Cc2ccc(-c3cnc(N)nc3-c3ccccc3O)cc2)CC1 | > 50000 | > 10000 |  |  |  |  |  |  |  |
| Nc1ncc(-c2ccc(N3CCOCC3)cc2)c(-c2ccccc2O)n1 | > 50000 | > 10000 |  |  |  |  |  |  |  |
| COc1cc2c(c(OC)c1OC)-c1ccc(OC)c(=O)cc1[C@@H](NC(C)=O)CC2 [COLCHICINE] |  | 40 | 10 | 53.2 | 37 | 50.6 | 71.2 | 21.9 |  |
| CCn1ccc2cc(-c3cnc(N)nc3-c3cc(OC)c(OC)cc3O)ccc21 | > 50000 | > 10000 |  |  |  |  |  |  |  |
| CCn1ccc2cc(-c3cnc(N)nc3-c3ccc(OC)cc3O)ccc21 | > 50000 | > 10000 |  |  |  |  |  |  |  |
| CCC1=C[C@@H]2CN(C1)Cc1c([nH]c3ccccc13)[C@@](C(=O)OC)(c1cc3c(cc1OC)N(C)[C@H]1[C@@](O)(C(=O)OC)[C@H](OC(C)=O)[C@]4(CC)C=CCN5CC[C@]31[C@@H]54)C2 [VINORELBINE] |  |  | 6 | 60 | 64.6 | 43.7 | 26.7 | 11.9 | inactive |
| CC(=O)O[C@H]1C(=O)[C@@]2(C)[C@H]([C@H](OC(=O)c3ccccc3)[C@]3(O)C[C@H](OC(=O)[C@H](O)[C@@H](NC(=O)c4ccccc4)c4ccccc4)C(C)=C1C3(C)C)[C@]1(OC(C)=O)CO[C@@H]1C[C@@H]2O [PACLITAXEL] |  |  | 2 | 9.2 |  | 14.6 | 14.5 | 6.1 |  |
| CCn1ccc2cc(-c3cnc(N)nc3-c3ccc(OC)c(OC)c3O)ccc21 | > 50000 | > 10000 |  |  |  |  |  |  |  |
| Nc1ncc(-c2ccc(CN3CCOCC3)cc2)c(-c2ccccc2O)n1 | > 50000 | > 10000 |  |  |  |  |  |  |  |
| CCn1ccc2cc(-c3cnc(N)nc3-c3cc(OC)ccc3O)ccc21 | > 50000 | > 10000 |  |  |  |  |  |  |  |
| Nc1ncc(-c2ccc(CN3CCCCC3)cc2)c(-c2ccccc2O)n1 | > 50000 | > 10000 |  |  |  |  |  |  |  |
| Nc1ncc(-c2ccc(N3CCCCC3)cc2)c(-c2ccccc2O)n1 | > 50000 | > 10000 |  |  |  |  |  |  |  |
| CCn1ccc2cc(-c3cnc(N)nc3-c3cc(F)ccc3O)ccc21 | 800 | 10 |  | 45.4 | 70.4 | 25.8 | 56.1 | 41.8 |  |

Further lines, results first:

| IC50 (Tubulin) [nM] | IC50 (Bel-7402) [nM] | EC50 (KB) [nM] | IC50 (A-431) [nM] | IC50 (A549) [nM] | IC50 (NCI-H460) [nM] | IC50 (SK-OV-3) [nM] | IC50 (HT-29) [nM] | Activity (Tubulin (Sus scrofa)) | Compound |
| --- | --- | --- | --- | --- | --- | --- | --- | --- | --- |
| > 50000 | > 10000 |  |  |  |  |  |  |  | CCn1ccc2ccc(-c3cnc(N)nc3-c3ccccc3O)cc21 |
| > 50000 | 1000 |  |  |  |  |  |  |  | CCn1ccc2c(-c3cnc(N)nc3-c3ccccc3O)cccc21 |
| 790 | 16 | 20 | 20.3 | 62 | 19 | 32 | 28.2 | Active | CCn1ccc2cc(-c3cnc(N)nc3-c3ccccc3O)ccc21 |
| 5000 | 80 |  | 760 | 1310 | 485 | 760 | 918 |  | CC(C)n1ccc2cc(-c3cnc(N)nc3-c3ccccc3O)ccc21 |
| 5570 | 100 |  | 76.6 | 241 | 57 | 171 | 95.4 |  | CCN(CC)c1ccc(-c2cnc(N)nc2-c2ccccc2O)cc1 |
| > 50000 | > 10000 |  |  |  |  |  |  |  | Nc1ncc(-c2ccc3[nH]ccc3c2)c(-c2ccccc2O)n1 |
| > 50000 | > 10000 |  |  |  |  |  |  |  | Nc1ncc(-c2ccc(N3CCCC3)cc2)c(-c2ccccc2O)n1 |
| > 50000 | 1000 |  |  |  |  |  |  |  | CCn1ccc2cc(-c3cnc(N)nc3-c3ccccc3O)cnc21 |
| > 50000 | > 10000 |  |  |  |  |  |  |  | CN(C)Cc1ccc(-c2cnc(N)nc2-c2ccccc2O)cc1 |
| 920 | 50 |  | 21.7 | 48.2 | 20.5 | 69.2 | 30.8 |  | Cn1ccc2cc(-c3cnc(N)nc3-c3ccccc3O)ccc21 |
| 2350 |  |  |  |  |  |  |  |  | CCN(C)c1ccc(-c2cnc(N)nc2-c2ccccc2O)cc1 |
